In brackets after ≈: the same amount, converted by molar mass. Blank lines part the entries; values can stand above or below the molecule they belong to.
Legend:
[1] = tested on: Canis familiaris; assay: Toxicity in beagle dog assessed as decrease in body weight at 150 mg/kg, po qd administered for 10 days; format: organism-based, Canis lupus familiaris; details: in vivo, 240 h
[2] = tested on: Canis familiaris; assay: Unbound AUC in beagle dog at 75 mg/kg, po qd administered for 14 days; format: ADME, organism-based, Canis lupus familiaris; details: in vivo, 336 h
Method in brief: (§1)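 Beagle dogs were dosed orally once daily in a 14-day exploratory study or 1-month toxicity studies. Steady-state systemic exposure over the 24 h dosing interval is reported as the mean of male and female values combined.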

[3] = tested on: Canis familiaris; assay: In vivo inhibition of DGAT2 in beagle dog assessed as coverage of in vitro IC50 for dog DGAT2 at 2 mg/kg, po qd administered for 1 month; format: functional, Canis lupus familiaris; parameters: scale not given: the % may be the effect or the level left
Method in brief: (§2)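 Beagle dogs, once-daily oral dosing for 14 days or 1 month; systemic exposure with sexes combined; coverage is the average % above dog DGAT2 IC50 at steady state over the 24 h dosing interval.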

[4] = tested on: Rattus norvegicus; assay: Unbound AUC in Wistar Han IGS rat at 100 mg/kg, po qd administered for 14 days; format: ADME, organism-based; details: in vivo, 336 h
Method in brief: (§3)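 Wistar Han rats were dosed orally once daily for 14 days (exploratory, 5/sex/dose) or 1 month (toxicity, 10/sex/dose). Toxicokinetic satellite animals (3–4/sex/dose) were used, and steady-state systemic exposure is given as the mean of male and female values combined.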

[5] = tested on: Rattus norvegicus; assay: Unbound AUC in Wistar Han IGS rat at 300 mg/kg, po qd administered for 1 month; format: ADME, organism-based; details: in vivo; method in brief: as §3
[6] = tested on: Canis familiaris; assay: Toxicity in telemetered beagle dog assessed as change in left ventricular parameters and activity level at 5 mg/kg administered via oral gavage measured over 24 hrs; format: organism-based, Canis lupus familiaris; details: in vivo
[7] = tested on: Canis familiaris; assay: Toxicity in telemetered beagle dog assessed as change in heart rate at 5 mg/kg administered via oral gavage measured over 24 hrs; format: organism-based, Canis lupus familiaris; details: in vivo
[8] = tested on: Canis familiaris; assay: In vivo inhibition of DGAT2 in beagle dog assessed as coverage of in vitro IC50 for dog DGAT2 at 50 mg/kg, po qd administered for 1 month; format: functional, Canis lupus familiaris; parameters: scale not given: the % may be the effect or the level left; method in brief: as §2
[9] = tested on: Canis familiaris; assay: Toxicity in telemetered beagle dog assessed as foamy white salivation at 75 mg/kg administered via oral gavage measured within 4 hrs of dosing; format: organism-based, Canis lupus familiaris; details: in vivo
[10] = tested on: Rattus norvegicus; assay: In vivo inhibition of DGAT2 in Wistar Han IGS rat assessed as coverage of in vitro IC50 for rat DGAT2 at 300 mg/kg, po qd administered for 1 month; format: functional; parameters: scale not given: the % may be the effect or the level left
Method in brief: (§4)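 Wistar Han rats, once-daily oral dosing for 14 days (exploratory, 5/sex/dose) or 1 month (10/sex/dose); toxicokinetics in 3–4/sex/dose with sexes combined; coverage is the average % above rat DGAT2 IC50 at steady state over the 24 h dosing interval.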

[11] = tested on: Canis familiaris; assay: Toxicity in telemetered beagle dog assessed as increase in systolic pressure at 75 mg/kg administered via oral gavage measured over 24 hrs; format: organism-based, Canis lupus familiaris; details: in vivo
[12] = tested on: Rattus norvegicus; assay: In vivo inhibition of DGAT2 in Wistar Han IGS rat assessed as coverage of in vitro IC50 for rat DGAT2 at 500 mg/kg, po qd administered for 14 days; format: functional; parameters: scale not given: the % may be the effect or the level left; method in brief: as §4
[13] = tested on: Rattus norvegicus; assay: In vivo inhibition of DGAT2 in Wistar Han IGS rat assessed as coverage of in vitro IC50 for rat DGAT2 at 60 mg/kg, po qd administered for 1 month; format: functional; parameters: scale not given: the % may be the effect or the level left; method in brief: as §4
[14] = tested on: Canis familiaris; assay: Toxicity in telemetered beagle dog assessed as increase in diastolic pressure at 25 mg/kg administered via oral gavage measured over 24 hrs; format: organism-based, Canis lupus familiaris; details: in vivo
[15] = tested on: Canis familiaris; assay: Toxicity in beagle dog assessed as decrease in food consumption at 100 mg/kg, po qd administered starting on day 11 post 150 mg/kg dosing period and continuing for 20 days; format: organism-based, Canis lupus familiaris; details: in vivo, 480 h
[16] = tested on: Canis familiaris; assay: In vivo inhibition of DGAT2 in beagle dog assessed as coverage of in vitro IC50 for dog DGAT2 at 100 to 150 mg/kg, po qd administered for 1 month; format: functional, Canis lupus familiaris; parameters: scale not given: the % may be the effect or the level left; method in brief: as §2
[17] = tested on: Canis familiaris; assay: Unbound AUC in beagle dog at 2 mg/kg, po qd administered for 1 month; format: ADME, organism-based, Canis lupus familiaris; details: in vivo; method in brief: as §1
[18] = tested on: Canis familiaris; assay: In vivo inhibition of DGAT2 in beagle dog assessed as coverage of in vitro IC50 for dog DGAT2 at 5 mg/kg, po qd administered for 1 month; format: functional, Canis lupus familiaris; parameters: scale not given: the % may be the effect or the level left; method in brief: as §2
[19] = tested on: Canis familiaris; assay: Unbound Cmax in beagle dog at 100 to 150 mg/kg, po qd administered for 1 month; format: ADME, organism-based, Canis lupus familiaris; details: in vivo; method in brief: as §1
[20] = tested on: Canis familiaris; assay: Toxicity in telemetered beagle dog assessed as change in ECG intervals at 5 mg/kg administered via oral gavage measured over 24 hrs; format: organism-based, Canis lupus familiaris; details: in vivo
[21] = tested on: Rattus norvegicus; assay: In vivo inhibition of DGAT2 in Wistar Han IGS rat assessed as coverage of in vitro IC50 for rat DGAT2 at 10 mg/kg, po qd administered for 14 days; format: functional; parameters: scale not given: the % may be the effect or the level left; method in brief: as §4
[22] = tested on: Canis familiaris; assay: Toxicity in telemetered beagle dog assessed as change in blood pressure at 5 mg/kg administered via oral gavage measured over 24 hrs; format: organism-based, Canis lupus familiaris; details: in vivo
[23] = Fraction unbound in rat plasma; format: ADME, cell-free
[24] = Thermodynamic solubility of the compound at pH 6.5; format: physicochemical; details: buffer, read-out: Therm_solubility
[25] = Apparent intrinsic clearance in human hepatocytes assessed per million cells; format: ADME, cell-based, Hepatocyte
[26] = Drug metabolism in human liver microsomes assessed as fraction of UGT-mediated glucuronidation preincubated for 5 mins followed by addition of NADPH regenerating system and measured after 2.5 to 60 mins; format: ADME
Method in brief: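 Fractions of metabolism attributed to CYP oxidation and UGT glucuronidation were derived from human liver microsomal incubations. For the glucuronidation arm, microsomes were supplemented with the UGT cofactor UDP-glucuronic acid.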

[27] = Apparent intrinsic clearance in dog hepatocytes assessed per million cells; format: ADME, cell-based, Canis lupus familiaris, Hepatocyte
[28] = biological target: T1, Diacylglycerol O-acyltransferase 2 (Homo sapiens, UniProt Q96PD7); assay: Inhibition of human DGAT2
T1 sequence (Q96PD7 whole entry): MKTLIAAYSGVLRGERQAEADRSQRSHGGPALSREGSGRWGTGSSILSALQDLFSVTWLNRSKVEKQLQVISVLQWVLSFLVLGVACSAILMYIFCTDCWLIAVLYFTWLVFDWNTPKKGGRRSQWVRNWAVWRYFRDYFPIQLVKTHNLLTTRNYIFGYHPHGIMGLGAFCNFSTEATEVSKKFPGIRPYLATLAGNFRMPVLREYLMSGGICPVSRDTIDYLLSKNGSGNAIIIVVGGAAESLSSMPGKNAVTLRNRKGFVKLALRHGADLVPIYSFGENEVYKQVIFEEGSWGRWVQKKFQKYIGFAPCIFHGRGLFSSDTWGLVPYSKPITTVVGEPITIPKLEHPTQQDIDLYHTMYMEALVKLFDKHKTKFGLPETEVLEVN
Method in brief: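 IC50 against human DGAT2 in an enzymatic assay, reported as the geometric mean of at least three replicates with SEM.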

[29] = Ratio of Cmax in beagle dog at 3 mg/kg, po qd administered for 1 month to IC50 for in vitro inhibition of dog DGAT2; format: organism-based, Canis lupus familiaris; details: in vivo
Method in brief: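 One-month toxicity study in Beagle dogs with N = 2/sex/dose. Plasma exposure at each dose level was referenced to the dog DGAT2 enzymatic IC50, reported as the geometric mean of at least three replicates.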

[30] = Fraction unbound in dog plasma; format: ADME, cell-free, Canis lupus familiaris
[31] = Half life in beagle dog at 5 mg/kg, po; format: ADME, organism-based, Canis lupus familiaris; details: in vivo

Compound: CS(=O)(=O)O.O=C([C@@H]1CCCN(c2ccc3nc(C4(n5cc(Cl)cn5)CC4)[nH]c3n2)C1)N1CCCC1
- Activity [1]: Toxic
- fAUC [2]: 24800 ng·h/mL
- Activity [3]: 60%
- fAUC [4]: 25600 ng·h/mL
- fAUC [5]: 62500 ng·h/mL
- Activity [6]: Non-Toxic
- Activity [7]: Non-Toxic
- Activity [8]: >99%
- Activity [9]: Toxic
- Activity [10]: >99%
- Activity [11]: 5 mmHg
- Activity [12]: >99%
- Activity [13]: 98%
- Activity [14]: Non-Toxic
- Activity [15]: Non-Toxic
- Activity [16]: >99%
- fAUC [17]: 238 ng·h/mL
- Activity [18]: 87%
- fCmax [19]: 16.3 µM
- Activity [20]: Non-Toxic
- Activity [21]: 75%
- Activity [22]: Non-Toxic

- fraction unbound [23]: 0.14
- solubility thermodynamic [24]: 285 µg/mL (≈ 666 µM)
- CLH(app) [25]: 16.1 µL/min
- Ratio [26]: 0.39
- CLH(app) [27]: 8.4 µL/min
- IC50 [28]: 0.02 µM
- Ratio [29]: 11
- fraction unbound [30]: 0.12
- half-life [31]: 3 h
Compound: C[C@@H](c1nc2ccc(N3CCC[C@@H](C(=O)N4CCCC4)C3)nc2[nH]1)n1cc(Cl)cn1

Source: ChEMBL document CHEMBL4261487, “Small structural changes of the imidazopyridine diacylglycerol acyltransferase 2 (DGAT2) inhibitors produce an improved safety profile” (Medchemcomm, 2017)
